target: Albumin (Bos taurus, UniProt P02769); test: Inhibition of glycation of bovine serum albumin assessed as advanced glycated end product measured after 7 days by spectrofluorimeter in presence of glucose anhydrous; conditions: not given
Procedure, shortened: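 BSA (10 mg/mL) incubated with anhydrous glucose (50 mg/mL) in 67 mM sodium phosphate buffer, pH 7.4, containing 3 mM sodium azide; compounds dissolved in DMSO. Incubation 37 °C for 7 days. Then 100% trichloroacetic acid added and the mixture centrifuged at 15,000 rpm, 4 min, 4 °C. A PBS, pH 10, was also prepared.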

Chain of Albumin (P02769 whole entry): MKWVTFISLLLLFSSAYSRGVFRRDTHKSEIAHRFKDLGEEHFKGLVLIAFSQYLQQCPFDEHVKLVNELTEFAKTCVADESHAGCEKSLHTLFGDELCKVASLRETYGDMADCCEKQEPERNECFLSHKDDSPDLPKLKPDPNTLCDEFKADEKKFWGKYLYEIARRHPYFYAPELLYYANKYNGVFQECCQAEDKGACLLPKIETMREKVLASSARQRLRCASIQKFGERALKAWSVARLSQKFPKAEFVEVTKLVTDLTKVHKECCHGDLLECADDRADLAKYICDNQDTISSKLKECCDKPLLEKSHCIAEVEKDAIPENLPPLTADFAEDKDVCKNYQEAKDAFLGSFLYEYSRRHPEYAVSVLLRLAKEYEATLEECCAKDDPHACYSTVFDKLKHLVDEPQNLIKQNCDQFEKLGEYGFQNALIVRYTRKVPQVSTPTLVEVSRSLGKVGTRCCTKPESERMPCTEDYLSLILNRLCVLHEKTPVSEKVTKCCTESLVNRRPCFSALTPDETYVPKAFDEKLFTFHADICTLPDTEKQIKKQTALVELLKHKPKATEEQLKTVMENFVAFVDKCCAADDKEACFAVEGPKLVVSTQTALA

IC50	SMILES
Not Active	CC(C)(C)OC(=O)N1CCCC1C(=O)N1CCC(c2noc3cc(F)ccc23)CC1 (stereo not given)
Not Active	O=C(CNC(=S)Nc1cccc(Cl)c1)N1CCC(c2noc3cc(F)ccc23)CC1
Not Active	O=C(CNC(=S)Nc1ccc(Cl)cc1)N1CCC(c2noc3cc(F)ccc23)CC1
Not Active	CC(C)(C)OC(=O)NCC(=O)N1CCC(c2noc3cc(F)ccc23)CC1

same assay, conditions: read-out: IC50

SMILES	IC50
O=C(C1CCCN1C(=O)Nc1cccc(Br)c1)N1CCC(c2noc3cc(F)ccc23)CC1 (stereo not given)	6.9 µM
O=C(C1CCCN1C(=O)Nc1ccc(Br)cc1)N1CCC(c2noc3cc(F)ccc23)CC1 (stereo not given)	6.8 µM
COc1ccccc1NC(=O)N1CCCC1C(=O)N1CCC(c2noc3cc(F)ccc23)CC1 (stereo not given)	30.6 µM
COc1cccc(NC(=O)N2CCCC2C(=O)N2CCC(c3noc4cc(F)ccc34)CC2)c1 (stereo not given)	33.4 µM
COc1ccc(NC(=O)N2CCCC2C(=O)N2CCC(c3noc4cc(F)ccc34)CC2)cc1 (stereo not given)	22.1 µM
O=C(C1CCCN1C(=O)Nc1ccc(F)cc1)N1CCC(c2noc3cc(F)ccc23)CC1 (stereo not given)	76.1 µM
O=C(C1CCCN1C(=O)Nc1ccc(Cl)cc1)N1CCC(c2noc3cc(F)ccc23)CC1 (stereo not given)	60.3 µM
O=C(NCC(=O)N1CCC(c2noc3cc(F)ccc23)CC1)Nc1ccccc1F	55.5 µM
O=C(CNC(=S)Nc1ccccc1F)N1CCC(c2noc3cc(F)ccc23)CC1	9.1 µM
O=C(NCC(=O)N1CCC(c2noc3cc(F)ccc23)CC1)Nc1cccc(F)c1	100 µM
O=C(NCC(=O)N1CCC(c2noc3cc(F)ccc23)CC1)Nc1ccc(F)cc1	75.8 µM
O=C(CNC(=S)Nc1ccc(F)cc1)N1CCC(c2noc3cc(F)ccc23)CC1	70.3 µM
O=C(NCC(=O)N1CCC(c2noc3cc(F)ccc23)CC1)Nc1cccc(Cl)c1	144 µM
O=C(NCC(=O)N1CCC(c2noc3cc(F)ccc23)CC1)Nc1ccc(Cl)cc1	83.9 µM
O=C(CNC(=S)Nc1ccccc1Br)N1CCC(c2noc3cc(F)ccc23)CC1	6.3 µM
O=C(NCC(=O)N1CCC(c2noc3cc(F)ccc23)CC1)Nc1cccc(Br)c1	9.3 µM
O=C(CNC(=S)Nc1cccc(Br)c1)N1CCC(c2noc3cc(F)ccc23)CC1	4.9 µM
O=C(NCC(=O)N1CCC(c2noc3cc(F)ccc23)CC1)Nc1ccc(Br)cc1	8.5 µM
O=C(NCC(=O)N1CCC(c2noc3cc(F)ccc23)CC1)Nc1ccccc1	390 µM
O=C(CNC(=S)Nc1ccccc1)N1CCC(c2noc3cc(F)ccc23)CC1	380 µM
COc1ccccc1NC(=O)NCC(=O)N1CCC(c2noc3cc(F)ccc23)CC1	20.2 µM
COc1ccccc1NC(=S)NCC(=O)N1CCC(c2noc3cc(F)ccc23)CC1	4.1 µM
COc1cccc(NC(=O)NCC(=O)N2CCC(c3noc4cc(F)ccc34)CC2)c1	21.1 µM
COc1cccc(NC(=S)NCC(=O)N2CCC(c3noc4cc(F)ccc34)CC2)c1	15.3 µM
COc1ccc(NC(=O)NCC(=O)N2CCC(c3noc4cc(F)ccc34)CC2)cc1	19.5 µM
COc1ccc(NC(=S)NCC(=O)N2CCC(c3noc4cc(F)ccc34)CC2)cc1	3.6 µM
C[C@@H]1O[C@@H](OC[C@H]2O[C@@H](Oc3c(-c4ccc(O)c(O)c4)oc4cc(O)cc(O)c4c3=O)[C@H](O)[C@@H](O)[C@@H]2O)[C@H](O)[C@H](O)[C@H]1O [RUTIN]	41.9 µM

The remaining lines, values ahead:

IC50	SMILES
59.4 µM	O=C(C1CCCN1C(=S)Nc1ccc(Cl)cc1)N1CCC(c2noc3cc(F)ccc23)CC1 (stereo not given)
7.8 µM	O=C(C1CCCN1C(=S)Nc1ccccc1Br)N1CCC(c2noc3cc(F)ccc23)CC1 (stereo not given)
4.7 µM	O=C(C1CCCN1C(=S)Nc1cccc(Br)c1)N1CCC(c2noc3cc(F)ccc23)CC1 (stereo not given)
295 µM	O=C(C1CCCN1C(=S)Nc1ccccc1)N1CCC(c2noc3cc(F)ccc23)CC1 (stereo not given)
5.2 µM	COc1ccccc1NC(=S)N1CCCC1C(=O)N1CCC(c2noc3cc(F)ccc23)CC1 (stereo not given)
20.5 µM	COc1cccc(NC(=S)N2CCCC2C(=O)N2CCC(c3noc4cc(F)ccc34)CC2)c1 (stereo not given)
3.9 µM	COc1ccc(NC(=S)N2CCCC2C(=O)N2CCC(c3noc4cc(F)ccc34)CC2)cc1 (stereo not given)
54.8 µM	O=C(C1CCCN1C(=O)Nc1ccccc1F)N1CCC(c2noc3cc(F)ccc23)CC1 (stereo not given)
7.8 µM	O=C(C1CCCN1C(=S)Nc1ccccc1F)N1CCC(c2noc3cc(F)ccc23)CC1 (stereo not given)
117 µM	O=C(C1CCCN1C(=O)Nc1cccc(F)c1)N1CCC(c2noc3cc(F)ccc23)CC1 (stereo not given)
70.9 µM	O=C(C1CCCN1C(=S)Nc1ccc(F)cc1)N1CCC(c2noc3cc(F)ccc23)CC1 (stereo not given)
145 µM	O=C(C1CCCN1C(=O)Nc1cccc(Cl)c1)N1CCC(c2noc3cc(F)ccc23)CC1 (stereo not given)
126 µM	O=C(C1CCCN1C(=S)Nc1cccc(Cl)c1)N1CCC(c2noc3cc(F)ccc23)CC1 (stereo not given)
340 µM	O=C(C1CCCN1C(=O)Nc1ccccc1)N1CCC(c2noc3cc(F)ccc23)CC1 (stereo not given)

— ChEMBL document CHEMBL2311433, “Inhibition of protein glycation by urea and thiourea derivatives of glycine/proline conjugated benzisoxazole analogue - synthesis and structure-activity studies” (Eur J Med Chem, 2013)
